Experimental data published in ChEMBL document CHEMBL1125563, “Selective, centrally acting serotonin 5-HT2 antagonists. 1. 2- and 6-substituted 1-phenyl-3-(4-piperidinyl)-1H-indoles” (J Med Chem, 1992).

Columns and labels:
[1] = biological target: T1, Adrenergic receptor alpha-1 (Rattus norvegicus, UniProt P15823+P23944+P43140); experiment: Displacement of [3H]prazosin from Alpha-1 adrenergic receptor of whole rat brain membranes; format: cell membranes, Membrane
T1 sequence (P15823 whole entry): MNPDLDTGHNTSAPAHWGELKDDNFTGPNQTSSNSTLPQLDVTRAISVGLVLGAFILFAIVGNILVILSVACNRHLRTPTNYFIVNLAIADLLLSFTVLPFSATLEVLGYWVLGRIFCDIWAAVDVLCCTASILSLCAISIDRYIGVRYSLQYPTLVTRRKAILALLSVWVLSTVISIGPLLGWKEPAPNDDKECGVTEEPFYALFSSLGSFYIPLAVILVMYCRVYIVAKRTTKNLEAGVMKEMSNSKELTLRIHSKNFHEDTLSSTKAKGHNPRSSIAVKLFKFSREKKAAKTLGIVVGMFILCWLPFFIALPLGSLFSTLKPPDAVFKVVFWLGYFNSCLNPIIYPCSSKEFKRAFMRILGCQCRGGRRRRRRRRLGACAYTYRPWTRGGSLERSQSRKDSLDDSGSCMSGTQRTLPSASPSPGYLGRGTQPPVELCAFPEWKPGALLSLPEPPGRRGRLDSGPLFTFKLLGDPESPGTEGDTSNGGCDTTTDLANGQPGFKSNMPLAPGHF
T1 sequence (P23944 whole entry): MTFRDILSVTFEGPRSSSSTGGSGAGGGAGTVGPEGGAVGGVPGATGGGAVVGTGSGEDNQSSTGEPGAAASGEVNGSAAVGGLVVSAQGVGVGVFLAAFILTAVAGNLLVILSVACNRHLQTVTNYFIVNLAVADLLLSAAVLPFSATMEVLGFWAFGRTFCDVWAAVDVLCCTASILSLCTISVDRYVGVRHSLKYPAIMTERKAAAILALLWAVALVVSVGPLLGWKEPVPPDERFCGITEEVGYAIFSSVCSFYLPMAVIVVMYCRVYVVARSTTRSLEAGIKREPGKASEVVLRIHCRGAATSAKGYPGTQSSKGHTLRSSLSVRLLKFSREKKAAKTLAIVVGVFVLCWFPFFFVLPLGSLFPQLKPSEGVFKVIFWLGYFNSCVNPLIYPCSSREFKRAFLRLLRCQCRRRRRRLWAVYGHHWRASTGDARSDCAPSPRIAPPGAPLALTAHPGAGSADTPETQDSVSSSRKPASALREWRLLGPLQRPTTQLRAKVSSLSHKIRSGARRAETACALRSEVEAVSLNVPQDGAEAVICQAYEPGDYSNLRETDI
T1 sequence (P43140 whole entry): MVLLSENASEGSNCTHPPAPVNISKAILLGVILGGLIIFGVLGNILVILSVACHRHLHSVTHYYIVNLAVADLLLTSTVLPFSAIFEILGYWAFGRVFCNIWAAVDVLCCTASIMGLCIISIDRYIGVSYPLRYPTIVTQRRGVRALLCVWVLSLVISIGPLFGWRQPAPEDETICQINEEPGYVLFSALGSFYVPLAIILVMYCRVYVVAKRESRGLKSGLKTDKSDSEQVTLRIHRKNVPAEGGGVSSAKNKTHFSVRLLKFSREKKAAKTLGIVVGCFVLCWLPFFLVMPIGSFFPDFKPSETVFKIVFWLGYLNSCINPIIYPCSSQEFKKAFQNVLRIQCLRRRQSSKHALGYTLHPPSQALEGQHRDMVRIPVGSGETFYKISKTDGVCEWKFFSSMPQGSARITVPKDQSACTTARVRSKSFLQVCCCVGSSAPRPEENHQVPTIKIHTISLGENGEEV
In short: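 α1 adrenoceptor binding measured as displacement of [3H]prazosin from whole rat brain membranes. Five test-drug concentrations spanning three decades in triplicate, two full curves; IC50 from log concentration-effect curves, logarithmic mean of at least two determinations.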

[2] = biological target: Serotonin 2 (5-HT2) receptor (Rattus norvegicus, UniProt P30994+P08909+P14842); experiment: Displacement of [3H]ketanserin from 5-hydroxytryptamine 2 receptor from rat cortical membranes.; format: cell membranes, Membrane
In short: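 [3H]ketanserin displacement from rat cortical membranes (5-HT2). Five concentrations across three decades in triplicate, two full curves; IC50 estimated on a log-concentration scale, given as logarithmic mean of at least two determinations.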

D(2) dopamine receptor = D(2) dopamine receptor (Rattus norvegicus, UniProt P61169); experiment: Displacement of [3H]-spiperone from Dopamine receptor D2 from rat striatal membranes; format: cell membranes, Membrane
In short: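 [3H]spiperone displacement from rat striatal membranes (D2). Five test-drug concentrations over three decades, in triplicate, two full curves; IC50 from log concentration-effect curves, reported as logarithmic mean of at least two determinations.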

Mus musculus [3] = species: Mus musculus; experiment: Compound was evaluated for the inhibition of isolation-induced aggression at a threshold of 180 seconds; format: functional
In short: (§1)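 Isolated male NMRI mice (3 weeks) trained to attack a nonaggressive intruder of the same strain; only mice with attack latency <25 s included. Pretested just before dosing and 2 h after sc test substance; observation maximum 180 s; at least eight mice per dose.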

Rattus norvegicus [4] = experiment: Compound was evaluated for the inhibition of quipazine-induced head twitches after 24 hr (administered subcutaneously); 0.0089-0.12; format: functional; settings: sc
Rattus norvegicus [5] = experiment: Compound was evaluated for the inhibition of pergolide-induced reactions after 2 hr (administered subcutaneously); format: functional; settings: sc
In short: (§2)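 Male Wistar rats with unilateral 6-OHDA lesions; test drug sc 2 h before pergolide (0.05 µmol/kg sc) to induce contralateral circling. Effect of each dose expressed as percent of mean of control sessions 1 week before and 1 week after, per rat; at least four rats per dose; ED50 by log-probit analysis.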

Mus musculus [6] = species: Mus musculus; experiment: Compound was evaluated for the inhibition of isolation-induced aggression at a threshold of, 90 seconds; format: functional; in short: as §1
Rattus norvegicus [7] = experiment: Compound was evaluated for the inhibition of quipazine-induced head twitches after 2 hr (administered subcutaneously); 0.0027-0.073; format: functional; settings: sc
Rattus norvegicus [8] = experiment: Compound was evaluated for the inhibition of quipazine-induced head twitches after 24 hr (administered perorally); 0.017-0.18; format: functional; settings: po
Rattus norvegicus [9] = experiment: Compound was evaluated for the inhibition of quipazine-induced head twitches after 24 h (administered perorally); 0.056-0.22; format: functional; settings: po
Mus musculus [10] = species: Mus musculus; experiment: Compound was evaluated for the inhibition of isolation-induced aggression at a threshold of,90 seconds; format: functional; in short: as §1
Rattus norvegicus [11] = experiment: Compound was evaluated for the inhibition of quipazine-induced head twitches after 2 hr (administered subcutaneously); 0.018-0.096; format: functional; settings: sc
Rattus norvegicus [12] = experiment: Compound was evaluated for the inhibition of quipazine-induced head twitches after 24 hr (administered subcutaneously); 0.010-0.12; format: functional; settings: sc
Rattus norvegicus [13] = experiment: Compound was evaluated for the inhibition of pergolide-induced reactions after 2 hr (administered subcutaneously); 1.5-8.9; format: functional; settings: sc; in short: as §2
Rattus norvegicus [14] = experiment: Compound was evaluated for the inhibition of quipazine-induced head twitches after 24 hr (administered subcutaneously); 0.014-0.066; format: functional; settings: sc
Rattus norvegicus [15] = experiment: Compound was evaluated for the inhibition of quipazine-induced head twitches after 2 hr (administered subcutaneously); 0.022-0.056; format: functional; settings: sc
Mus musculus [16] = species: Mus musculus; experiment: Compound was evaluated for the inhibition of isolation-induced aggression at a threshold of, 90 seconds; 3.7-9.4; format: functional; in short: as §1
Rattus norvegicus [17] = experiment: Compound was evaluated for the inhibition of quipazine-induced head twitches after 24 hr (administered perorally); 0.020-0.078; format: functional; settings: po
Mus musculus [18] = species: Mus musculus; experiment: Compound was evaluated for the inhibition of isolation-induced aggression at a threshold of 180 seconds; 4.4-13; format: functional; in short: as §1
Rattus norvegicus [19] = experiment: Compound was evaluated for the inhibition of quipazine-induced head twitches after 2 h (administered subcutaneously); format: functional; settings: sc
Rattus norvegicus [20] = experiment: Compound was evaluated for the inhibition of quipazine-induced head twitches after 24 hr (administered subcutaneously); format: functional; settings: sc
Rattus norvegicus [21] = experiment: Compound was evaluated for the inhibition of quipazine-induced head twitches after 24 hr (administered perorally); 0.026-0.12; format: functional; settings: po
Rattus norvegicus [22] = experiment: Compound was evaluated for the inhibition of quipazine-induced head twitches after 2 h (administered subcutaneously); 0.064-0.18; format: functional; settings: sc
Rattus norvegicus [23] = experiment: Compound was evaluated for the inhibition of quipazine-induced head twitches after 24 hr (administered subcutaneously); 0.017-0.16; format: functional; settings: sc

D(2) dopamine receptor, sequence (P61169 whole entry): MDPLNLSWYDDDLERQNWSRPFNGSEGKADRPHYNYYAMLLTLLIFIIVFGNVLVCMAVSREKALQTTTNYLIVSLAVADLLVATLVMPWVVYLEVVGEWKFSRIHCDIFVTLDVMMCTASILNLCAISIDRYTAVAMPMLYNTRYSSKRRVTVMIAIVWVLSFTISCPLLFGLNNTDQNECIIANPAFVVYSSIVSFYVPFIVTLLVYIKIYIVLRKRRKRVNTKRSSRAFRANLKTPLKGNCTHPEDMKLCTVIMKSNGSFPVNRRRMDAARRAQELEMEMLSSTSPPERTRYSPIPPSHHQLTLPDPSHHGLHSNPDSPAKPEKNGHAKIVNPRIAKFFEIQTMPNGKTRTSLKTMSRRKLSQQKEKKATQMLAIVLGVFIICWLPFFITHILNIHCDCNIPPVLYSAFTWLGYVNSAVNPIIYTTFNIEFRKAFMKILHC

Row | SMILES | IC50 [1] [nM] | IC50 [2] [nM] | IC50 (D(2) dopamine receptor) [nM] | other results
1 | Cc1ccc2c(C3CCN(CCN4CCN(C(C)C)C4=O)CC3)cn(-c3ccccc3)c2c1 | 120 | 2 |  | ED50 (Mus musculus [3]): > 11 µmol/kg; ED50 (Rattus norvegicus [4]): 0.032 µmol/kg; ED50 (Rattus norvegicus [5]): > 22 µmol/kg; ED50 (Mus musculus [6]): > 11 µmol/kg; ED50 (Rattus norvegicus [7]): 0.014 µmol/kg; ED50 (Rattus norvegicus [8]): 0.056 µmol/kg
2 | CC(C)N1CCN(CCN2CCC(c3c[nH]c4cc(Cl)ccc34)CC2)C1=O | 34 | 66 | 200 | 
3 | Cc1ccc2c(C3CCN(CCNC(=O)N(C)C)CC3)cn(-c3ccc(F)cc3)c2c1 | 22 | 2.6 | 38 | 
4 | Cc1ccc2c(C3CCN(CCN4CCN(C(C)C)C4=O)CC3)cn(-c3cccc(C(F)(F)F)c3)c2c1 |  | 150 |  | 
5 | CC(C)N1CCN(CCN2CCC(c3cn(-c4ccccc4)c4cc(Cl)ccc34)CC2)C1=O | 39 | 4.5 | 290 | 

More lines, main results first:

Row | IC50 [1] [nM] | IC50 [2] [nM] | IC50 (D(2) dopamine receptor) [nM] | SMILES | other results
6 | 250 | 18 | 2600 | CC(C)c1ccc2c(C3CCN(CCN4CCNC4=O)CC3)cn(-c3ccc(F)cc3)c2c1 | 
7 | 9.6 | 1.4 | 56 | O=C1NCCN1CCN1CCC(c2cn(-c3ccc(F)cc3)c3cc(Cl)ccc23)CC1 | 
8 | 85 | 1.6 |  | Cc1ccc2c(C3CCN(CCN4CCN(C(C)C)C4=O)CC3)cn(-c3ccc(F)cc3)c2c1 | ED50 (Mus musculus [3]): 7.3 µmol/kg; ED50 (Rattus norvegicus [9]): 0.11 µmol/kg; ED50 (Mus musculus [10]): 13 µmol/kg; ED50 (Rattus norvegicus [5]): > 18 µmol/kg; ED50 (Rattus norvegicus [11]): 0.042 µmol/kg; ED50 (Rattus norvegicus [12]): 0.036 µmol/kg
9 | 3.4 |  |  | O=C1NCCN1CCN1CCC(c2cn(-c3ccc(F)cc3)c3ccc(Cl)cc23)CC1 [SERTINDOLE] | ED50 (Rattus norvegicus [13]): 3.7 µmol/kg; ED50 (Rattus norvegicus [14]): 0.03 µmol/kg; ED50 (Rattus norvegicus [15]): 0.035 µmol/kg; ED50 (Mus musculus [16]): 5.9 µmol/kg; ED50 (Rattus norvegicus [17]): 0.039 µmol/kg; ED50 (Mus musculus [18]): 7.5 µmol/kg
10 | 730 | 16 |  | CC(C)c1ccc2c(C3CCN(CCN4CCN(C(C)C)C4=O)CC3)cn(-c3ccc(F)cc3)c2c1 | ED50 (Rattus norvegicus [19]): > 0.54 µmol/kg; ED50 (Rattus norvegicus [20]): > 4.3 µmol/kg
11 | 70 | 1.5 |  | CC(C)N1CCN(CCN2CCC(c3cn(-c4ccc(F)cc4)c4cc(Cl)ccc34)CC2)C1=O | ED50 (Mus musculus [3]): 2 µmol/kg; ED50 (Rattus norvegicus [5]): > 17 µmol/kg; ED50 (Rattus norvegicus [21]): 0.055 µmol/kg; ED50 (Mus musculus [6]): 2.3 µmol/kg; ED50 (Rattus norvegicus [22]): 0.11 µmol/kg; ED50 (Rattus norvegicus [23]): 0.052 µmol/kg
12 | 24 | 0.82 |  | Cc1ccc2c(C3CCN(CCN4CCNC4=O)CC3)cn(-c3ccc(F)cc3)c2c1 | 
